Measured values taken from ChEMBL document CHEMBL4689842, “EUbOPEN Chemogenomics Library wave 1” (2021).
Values joined by “and” are separate entries in the source; they are usually repeats but may differ in a detail not shown here. Identical values can stand only once.

How the values were obtained:
Assay type in all cases: toxicity, cell-based
Fibroblast [1] = assay: Multiplex assay against human fibroblast; settings: 24 h, 10 µM, compound concentration 10 uM
How it was run: (§1)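 Imaging took place on a CQ1 microscope at 37°C and 5% CO2 once compound had been added to live cells stained at seeding with Hoechst33342, BioTracker Green Microtubule Cytoskeleton Dye, MitoTracker Red and Annexin V Alexa Fluor 680. CellPathfinder machine-learning gating classed cells as Hoechst high-intensity objects or normal cells, classed normal cells as having healthy, pyknosed or fragmented nuclei, and classed pyknosed cells as mitotic or apoptotic. Tubulin, mitochondrial-mass and membrane-permeability phenotypes are per cents of the healthy-nucleus cells.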

HEK-293T = assay: Multiplex assay against HEK293T; settings: human, 10 µM, compound concentration 10 uM; how it was run: as §1;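 on Population Tubulin-Different-Phenotype (%): share of the cells with healthy nuclei that show this phenotype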
Fibroblast [2] = assay: Incucyte cell viability with human fibroblast; settings: 10 µM, compound concentration 10 uM; further: filed as whole numbers so only -1 and 0 and 1 occur
U2OS = assay: Incucyte cell viability with U2OS; settings: human, 10 µM, compound concentration 10 uM; further: filed as whole numbers so only -1 and 0 and 1 occur
[3] = 0 h, replicate number 1, timepoint 0 hours
[4] = 12 h, replicate number 1, timepoint 12 hours
[5] = 18 h, replicate number 1, timepoint 18 hours
[6] = 24 h, replicate number 1, timepoint 24 hours

SMILES: O=C(O)c1ccc2c(c1)nc(Nc1cccc(Cl)c1)c1ccncc12 [SILMITASERTIB]
- Population Healthy Nuclei (%) (Fibroblast [1]; replicate 1): 53% and 60%
- Population Hoechst High Intensity Objects (%) (Fibroblast [1]; replicate 1): 19% and 17%
- Population Membrane Permeable-Phenotype (%) (Fibroblast [1]; replicate 1): 5%
- Population Mitochondria Different-Phenotype (%) (Fibroblast [1]; replicate 1): 2%
- Population Mitotic Cells (%) (Fibroblast [1]; replicate 1): 46%
- Population Normal (%) (Fibroblast [1]; replicate 1): 80% and 82%
- Population Pyknosed Nuclei (%) (Fibroblast [1]; replicate 1): 14% and 13%
- Total Cell Count (Fibroblast [1]; replicate 1): 314 and 235
- Population Apoptotic (%) (Fibroblast [1]; replicate 2): 66% and 50%
- Population Fragmented Nuclei (%) (Fibroblast [1]; replicate 2): 62%
- Population Healthy Nuclei (%) (Fibroblast [1]; replicate 2): 26% and 29%
- Population Hoechst High Intensity Objects (%) (Fibroblast [1]; replicate 2): 27% and 33%
- Population Membrane Permeable-Phenotype (%) (Fibroblast [1]; replicate 2): 14% and 6%
- Population Mitotic Cells (%) (Fibroblast [1]; replicate 2): 33% and 50%
- Population Normal (%) (Fibroblast [1]; replicate 2): 72% and 66%
- Population Pyknosed Nuclei (%) (Fibroblast [1]; replicate 2): 11% and 7%
- Population Tubulin-Different-Phenotype (%) (Fibroblast [1]; replicate 2): 21% and 31%
- Total Cell Count (Fibroblast [1]; replicate 2): 73 and 81
- Population Apoptotic (%) (HEK-293T; 12 h, replicate 1): 24% and 17%
- Population Fragmented Nuclei (%) (HEK-293T; 12 h, replicate 1): 14% and 17%
- Population Healthy Nuclei (%) (HEK-293T; 12 h, replicate 1): 67% and 65%
- Population Hoechst High Intensity Objects (%) (HEK-293T; 12 h, replicate 1): 10% and 15%
- Population Membrane Permeable-Phenotype (%) (HEK-293T; 12 h, replicate 1): 8% and 6%
- Population Mitochondria Different-Phenotype (%) (HEK-293T; 12 h, replicate 1): 5% and 4%
- Population Mitotic Cells (%) (HEK-293T; 12 h, replicate 1): 76% and 82%
- Population Normal (%) (HEK-293T; 12 h, replicate 1): 89% and 84%
- Population Pyknosed Nuclei (%) (HEK-293T; 12 h, replicate 1): 17%
- Population Tubulin-Different-Phenotype (%) (HEK-293T; 12 h, replicate 1): 7% and 6%
- Total Cell Count (HEK-293T; 12 h, replicate 1): 624 and 579
- Population Apoptotic (%) (HEK-293T; 12 h, replicate 2): 11% and 7%
- Population Fragmented Nuclei (%) (HEK-293T; 12 h, replicate 2): 8% and 10%
- Population Healthy Nuclei (%) (HEK-293T; 12 h, replicate 2): 84% and 85%
- Population Hoechst High Intensity Objects (%) (HEK-293T; 12 h, replicate 2): 3% and 2%
- Population Membrane Permeable-Phenotype (%) (HEK-293T; 12 h, replicate 2): 4% and 1%
- Population Mitochondria Different-Phenotype (%) (HEK-293T; 12 h, replicate 2): 9%
- Population Mitotic Cells (%) (HEK-293T; 12 h, replicate 2): 88% and 92%
- Population Normal (%) (HEK-293T; 12 h, replicate 2): 96% and 97%
- Population Pyknosed Nuclei (%) (HEK-293T; 12 h, replicate 2): 6% and 3%
- Total Cell Count (HEK-293T; 12 h, replicate 2): 1391 and 1841
- Population Apoptotic (%) (HEK-293T; 24 h, replicate 1): 28% and 16%
- Population Fragmented Nuclei (%) (HEK-293T; 24 h, replicate 1): 14%
- Population Healthy Nuclei (%) (HEK-293T; 24 h, replicate 1): 77% and 74%
- Population Hoechst High Intensity Objects (%) (HEK-293T; 24 h, replicate 1): 6% and 14%
- Population Membrane Permeable-Phenotype (%) (HEK-293T; 24 h, replicate 1): 10%
- Population Mitochondria Different-Phenotype (%) (HEK-293T; 24 h, replicate 1): 5% and 3%
- Population Mitotic Cells (%) (HEK-293T; 24 h, replicate 1): 71% and 84%
- Population Normal (%) (HEK-293T; 24 h, replicate 1): 93% and 85%
- Population Pyknosed Nuclei (%) (HEK-293T; 24 h, replicate 1): 8% and 9%
- Population Tubulin-Different-Phenotype (%) (HEK-293T; 24 h, replicate 1): 5% and 15%
- Total Cell Count (HEK-293T; 24 h, replicate 1): 718 and 592
- Population Apoptotic (%) (HEK-293T; 24 h, replicate 2): 9% and 4%
- Population Fragmented Nuclei (%) (HEK-293T; 24 h, replicate 2): 15% and 30%
- Population Healthy Nuclei (%) (HEK-293T; 24 h, replicate 2): 79% and 67%
- Population Hoechst High Intensity Objects (%) (HEK-293T; 24 h, replicate 2): 7% and 4%
- Population Membrane Permeable-Phenotype (%) (HEK-293T; 24 h, replicate 2): 9% and 4%
- Population Mitochondria Different-Phenotype (%) (HEK-293T; 24 h, replicate 2): 6% and 0%
- Population Mitotic Cells (%) (HEK-293T; 24 h, replicate 2): 90% and 95%
- Population Normal (%) (HEK-293T; 24 h, replicate 2): 92% and 95%
- Population Pyknosed Nuclei (%) (HEK-293T; 24 h, replicate 2): 4% and 1%
- Total Cell Count (HEK-293T; 24 h, replicate 2): 1562 and 3163
- Growth Rate (Fibroblast [2]; [3]): 0
- Growth Rate (Fibroblast [2]; [4]): 1
- Growth Rate (Fibroblast [2]; [5]): 0
- Growth Rate (Fibroblast [2]; 18 h, replicate number 2, timepoint 18 hours): 1
- Growth Rate (Fibroblast [2]; [6]): 0
- Growth Rate (Fibroblast [2]; 24 h, replicate number 2, timepoint 24 hours): 1
- Growth Rate (U2OS; [3]): 0
- Growth Rate (U2OS; 0 h, replicate number 2, timepoint 0 hours): 1
- Growth Rate (U2OS; 6 h, replicate number 1, timepoint 6 hours): 1
- Growth Rate (U2OS; 6 h, replicate number 2, timepoint 6 hours): 0
- Growth Rate (U2OS; [4]): 0
- Growth Rate (U2OS; [5]): 0
- Growth Rate (U2OS; [6]): 0
